Our source for the IC50 values is ChEMBL document CHEMBL1153366, “Synthesis, discovery and preliminary SAR study of benzofuran derivatives as angiogenesis inhibitors” (Bioorg Med Chem Lett, 2009).

What all share (assay type): functional, cell-based
Assay [1] has as its system A549. The assay is described as follows: Antiproliferative activity against human A549 cells after 96 hrs by MTT method. An outline of the steps:
(§1)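 Cancer cells seeded at 1500 cells/well in 96-well plates and allowed 20 h to attach. They were then exposed to compound in 0.1% DMSO over a range of concentrations, with an equal volume of carrier as control, in triplicate. After 96 h, MTT was used to give relative viability. IC50 came from the viability versus concentration relationship.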

For assay [2], the system named is MCF7. The assay is described as follows: Antiproliferative activity against human MCF7 cells after 96 hrs by MTT method. The essentials:
as §1
In general terms: Tetrazolium assays rely on reduction of a dye to a coloured formazan, in cell work by metabolically active cells.

Assay [3] has as its system HUVEC. The assay is described as follows: Antiproliferative activity against HUVEC after 96 hrs by MTT method. The note with it: Homo sapiens. An outline of the steps:
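HUVECs seeded at 1000 cells/well in 96-well plates and left to attach 20 h. Compound added in 0.1% DMSO at several concentrations, with a carrier-only control. Each concentration run in triplicate. After 96 h exposure, viability was read by MTT and expressed relative to control. IC50 was derived from viability versus concentration.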

For assay [4], the system named is Bel-7402. The assay is described as follows: Antiproliferative activity against human Bel7402 cells after 96 hrs by MTT method. An outline of the steps: as §1

As usually defined, the IC50 is the concentration that gives 50% inhibition.

For the compound `CCOC(=O)/C=C/c1c(C(=O)OCC)oc2ccc(O)cc12`, the IC50 entry in assay [1] was “Not Active”; in assay [2], “Not Active”; in assay [3], 32.6 µM; in assay [4] it was “Not Active”.

For the compound `CCOC(=O)/C=C/c1oc2ccc(O)cc2c1C`, the IC50 result in assay [1] was “Not Active”; in assay [2], “Not Active”; in assay [3] it was greater than 50 µM; in assay [4] it was “Not Active”.

For the compound `CCOC(=O)/C=C/c1c(C)oc2ccc(O)cc12`, the IC50 result in assay [1] was “Not Active”; in assay [2] it was “Not Active”; in assay [3], 27.6 µM; in assay [4], “Not Active”.

As to `CCOC(=O)/C=C/c1oc2ccc(O)cc2c1C(=O)OCC`, the IC50 result in assay [1] is “Not Active”; in assay [2], “Not Active”; in assay [3], 4.3 µM; in assay [4], “Not Active”.
